Experiments:
A2780 = assay: Antiproliferative activity against human A2780 cells assessed as reduction in cell viability incubated for 48 hrs by Alamar blue assay; type: functional, cell-based; conditions: A2780, 48 h
Plasmodium falciparum = assay: Antiplasmodial activity against Plasmodium falciparum Dd2 assessed as reduction in parasite viability incubated for 72 hrs by SYBR Green I dye based assay; type: functional, organism-based; conditions: Dd2, 72 h
In short: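 Ring-stage parasite cultures at 1% parasitemia and 1% hematocrit, exposed to samples for 72 h at 37 °C under 5% CO2/5% O2/90% N2. Viability read by DNA quantitation with SYBR Green I in lysis buffer (0.33 μL dye per mL, 25 μL added). IC50 by nonlinear regression curve fitting; mean ± SD of three independent experiments.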

[1] = Selectivity index, ratio of IC50 for antiproliferative activity against human A2780 cells to IC50 for antiplasmodial activity against Plasmodium falciparum Dd2; type: functional

| IC50 (A2780) [µM] | Compound | IC50 (Plasmodium falciparum) [µM] | Ratio IC50 [1] |
| --- | --- | --- | --- |
| 12.4 | CCC(C)C(=O)c1c(O)cc(O)c(C/C=C(\C)CCC=C(C)C)c1O (stereo not drawn) | – | – |
| 7 | C=C(C)CCC(Cc1c(O)cc(O)c(C(=O)[C@@H](C)CC)c1O)/C(C)=C/CC=C(C)C (stereo partly drawn) | 12 | – |
| 15.2 | C=C1[C@@H](Cc2c(O)cc(O)c(C(=O)[C@@H](C)CC)c2O)CCC(C)(C)[C@@H]1CC=C(C)C | 0.8 | 20 |
| – | CC[C@H](C)C(=O)c1c(O)cc(O)c(CC(CCC(C)(C)O)/C(C)=C/CC=C(C)C)c1O (stereo partly drawn) | 8.3 | – |
| 6.4 | CC[C@H](C)C(=O)c1c(O)cc(O)c(CCC(C)(O)CCC=C(C)C)c1O (stereo partly drawn) | 5.4 | – |
| 4.5 | CC[C@H](C)C(=O)c1c(O)cc(O)c(CC2=C(C)[C@@H](CC=C(C)C)C(C)(C)CC2)c1O | 4.7 | – |
| 16.4 | CC(C)=CCC/C(C)=C/Cc1c(O)cc(O)c(C(=O)C(C)C)c1O | 12.5 | – |
| – | CC[C@H](C)C(=O)c1c(O)cc2c(c1O)C[C@@H]1C(C)(C)CCC[C@@]1(C)O2 (relative stereo) | 14.1 | – |
| – | C[C@@H]1CC[C@H]2[C@@H](C)C(=O)O[C@@H]3O[C@@]4(C)CC[C@@H]1[C@]32OO4 [ARTEMISININ] | 0.0085 | – |
| 19.7 | CC(C)=CCC/C(C)=C/CC/C(C)=C/CC[C@]1(C)CCc2cc(O)cc(C)c2O1 [DELTA-TOCOTRIENOL] | 5.3 | – |
| 10 | CCC(C)C(=O)c1c(O)cc(O)c2c1O[C@](C)(CCC=C(C)C)[C@@H](O)C2 (stereo partly drawn) [EMPETRIKARINOL B] | – | – |

Reference: ChEMBL document CHEMBL4411267, “Phloroglucinols from the Roots of Garcinia dauphinensis and Their Antiproliferative and Antiplasmodial Activities” (J Nat Prod, 2019)
